What was measured:
[1] = molecular target: T1, 5-hydroxytryptamine receptor 2C (Rattus norvegicus, UniProt P08909); test: Binding affinity towards 5-hydroxytryptamine 1C receptor from frontal cortical regions of male Sprague-Dawley rat homogenates, using [3H]mesulergine as radioligand
T1 sequence (P08909 whole entry): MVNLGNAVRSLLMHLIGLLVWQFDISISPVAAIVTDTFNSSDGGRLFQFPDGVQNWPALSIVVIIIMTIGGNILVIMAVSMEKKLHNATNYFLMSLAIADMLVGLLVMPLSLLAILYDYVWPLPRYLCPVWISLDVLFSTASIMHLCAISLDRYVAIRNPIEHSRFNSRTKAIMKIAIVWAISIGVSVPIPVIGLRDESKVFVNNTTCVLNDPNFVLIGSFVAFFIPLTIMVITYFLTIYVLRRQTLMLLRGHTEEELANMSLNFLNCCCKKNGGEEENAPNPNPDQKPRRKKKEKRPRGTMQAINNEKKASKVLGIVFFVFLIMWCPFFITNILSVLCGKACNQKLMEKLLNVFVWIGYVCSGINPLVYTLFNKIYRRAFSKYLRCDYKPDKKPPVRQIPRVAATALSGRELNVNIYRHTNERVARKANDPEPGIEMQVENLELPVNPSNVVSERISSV
How it was run: (§1)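 Male Sprague–Dawley rat frontal cortex membranes were washed in Tris/EDTA/MgCl2 pH 7.4 with a 37 °C preincubation and resuspended with ascorbate and pargyline. Each tube held 10 mg wet tissue, 1 nM [3H]mesulergine and 100 nM spiperone to block 5-HT2 sites. Nonspecific binding was set with 1 μM mianserin. Tubes were incubated 15 min at 37 °C, in triplicate, then filtered. Ki = IC50/(1+D*/KD*).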

[2] = molecular target: Serotonin 2 (5-HT2) receptor (Rattus norvegicus) (UniProt P30994+P08909+P14842); test: 5-HT1C selectivity was defined as the ratio between Ki(5-HT2)/Ki(5-HT1C); format: protein assay
Sequence of Serotonin 2 (5-HT2) receptor (Rattus norvegicus) (P14842 whole entry, looked up, one chain of several): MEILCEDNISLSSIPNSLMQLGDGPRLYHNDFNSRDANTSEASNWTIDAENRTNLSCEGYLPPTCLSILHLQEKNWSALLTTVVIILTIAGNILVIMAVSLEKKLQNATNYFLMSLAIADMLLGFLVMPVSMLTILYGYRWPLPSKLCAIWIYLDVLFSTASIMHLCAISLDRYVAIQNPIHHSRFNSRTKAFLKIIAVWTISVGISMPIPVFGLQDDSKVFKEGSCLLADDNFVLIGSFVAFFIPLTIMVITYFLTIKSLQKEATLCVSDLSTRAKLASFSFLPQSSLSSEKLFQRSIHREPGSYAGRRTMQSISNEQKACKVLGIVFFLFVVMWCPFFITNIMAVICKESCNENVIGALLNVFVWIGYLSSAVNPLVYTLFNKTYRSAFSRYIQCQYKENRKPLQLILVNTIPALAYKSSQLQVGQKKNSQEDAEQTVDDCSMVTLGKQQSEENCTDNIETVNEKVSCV
Sequence of Serotonin 2 (5-HT2) receptor (Rattus norvegicus) (P30994 whole entry, looked up, one chain of several): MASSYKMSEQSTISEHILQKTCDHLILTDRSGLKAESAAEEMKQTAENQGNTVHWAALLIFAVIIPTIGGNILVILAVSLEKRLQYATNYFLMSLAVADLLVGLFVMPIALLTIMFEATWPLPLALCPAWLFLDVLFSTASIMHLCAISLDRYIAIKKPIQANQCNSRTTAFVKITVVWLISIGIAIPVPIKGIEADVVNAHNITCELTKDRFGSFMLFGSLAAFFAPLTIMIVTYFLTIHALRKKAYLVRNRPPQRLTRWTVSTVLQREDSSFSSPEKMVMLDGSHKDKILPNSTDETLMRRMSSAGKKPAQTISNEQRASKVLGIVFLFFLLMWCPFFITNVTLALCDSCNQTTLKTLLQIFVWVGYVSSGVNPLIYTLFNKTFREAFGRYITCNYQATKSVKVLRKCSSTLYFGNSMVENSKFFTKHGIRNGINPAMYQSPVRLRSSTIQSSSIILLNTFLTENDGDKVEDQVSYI
How it was run: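 Ratio of Ki values from rat frontal cortex competition assays. For 5-HT2: 0.4 nM [3H]ketanserin, with 1 μM cinanserin nonspecific. For 5-HT1C: 1 nM [3H]mesulergine plus 100 nM spiperone, with 1 μM mianserin nonspecific. Both were run 15 min at 37 °C in triplicate. Ki = IC50/(1+D*/KD*).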

[3] = molecular target: T2, Serotonin 2 (5-HT2) receptor (Rattus norvegicus, UniProt P30994+P08909+P14842); test: Binding affinity towards 5-hydroxytryptamine 2 receptor from frontal cortical regions of male Sprague-Dawley rat homogenates, using [3H]ketanserin as radioligand
How it was run: (§2)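 Male Sprague–Dawley rat frontal cortex membranes were washed in 50 mM Tris, 0.5 mM EDTA, 10 mM MgCl2, pH 7.4, and resuspended with 0.1% ascorbate and 10^-6 M pargyline. Each tube held 5 mg wet tissue and 0.4 nM [3H]ketanserin. Nonspecific binding was set with 1.0 μM cinanserin. Tubes were incubated 15 min at 37 °C, in triplicate, then filtered on PEI-soaked glass fiber. Ki came from IC50 via Cheng–Prusoff, using the saturation KD.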

[4] = molecular target: T2, Serotonin 2 (5-HT2) receptor; test: Compound was tested for binding affinity towards 5-hydroxytryptamine 2 (5-hydroxytryptamine-2) receptor from frontal cortical regions of male Sprague-Dawley rat homogenates, using [3H]-ketanserin as radioligand; how it was run: as §2
[5] = molecular target: T1, 5-hydroxytryptamine receptor 2C; test: Compound was tested for binding affinity towards 5-hydroxytryptamine 1C receptor from frontal cortical regions of male Sprague-Dawley rat homogenates, using [3H]mesulergine as radioligand; how it was run: as §1

Structure (SMILES) | Ki [1] | Selectivity [2] | Ki [3] | Ki [4] | Ki [5]
CCCNC(C)Cc1cc(OC)c(Br)cc1OC (stereo unspecified) | > 10000 nM | < 1 | 2460 nM |  | 
COc1ccc(OC)c(CC(C)N)c1 (stereo unspecified) | 1220 nM |  |  |  | 
COc1cccc(Br)c1CC(C)N (stereo unspecified) | 1560 nM | > 6 | > 10000 nM |  | 
CCCc1ccc(CC(C)NC)cc1 (stereo unspecified) | 1930 nM | 1 | 2525 nM |  | 
Cc1ccc(CC(C)N)cc1 (stereo unspecified) |  |  |  | > 10000 nM | > 10000 nM
CCOc1ccc(CC(C)N)cc1 (stereo unspecified) |  |  | > 10000 nM |  | > 10000 nM
COc1cc(C)ccc1CCN | 110 nM | 7 | 825 nM |  | 
COc1cc(Br)ccc1CC(C)N (stereo unspecified) | 100 nM | 8 | 830 nM |  | 
COc1cc(I)ccc1CC(C)N (stereo unspecified) | 130 nM | 5 | 580 nM |  | 
CNC(C)Cc1cc(OC)c(Br)cc1OC (stereo unspecified) | 98 nM | 1 | 80 nM |  | 
COc1cc(C)ccc1CC(C)N (stereo unspecified) | 610 nM | 2 | 1435 nM |  | 
CC(N)Cc1ccc(OC(=O)c2ccccc2)cc1 (stereo unspecified) |  |  |  |  | 1210 nM
COc1cc(CC(C)N)c(OC)cc1I (stereo unspecified) | 30 nM | 0.6 |  |  | 
CCCc1cc(OC)c(CC(C)N)cc1OC (stereo unspecified) | 14 nM | 5 |  |  | 
CCCCc1cc(OC)c(CC(C)N)cc1OC (stereo unspecified) | 26 nM | 2 |  |  | 
COc1ccc(CC(C)N)c(OC)c1 (stereo unspecified) | 4480 nM | > 2 | > 10000 nM |  | 
CCOc1cc(OC)c(CC(C)N)cc1OC (stereo unspecified) | 2300 nM | 1 |  |  | 
COc1cc(Br)ccc1CCN | 220 nM | 5 | 1030 nM |  | 
CNC(C)Cc1ccc(C)cc1OC (stereo unspecified) | 1480 nM |  |  |  | 
CCCOC(=O)c1cc(OC)c(CC(C)N)cc1OC (stereo unspecified) | > 10000 nM | < 1 |  |  | 
CCCc1ccc(CC(C)N)cc1 (stereo unspecified) |  | 2 |  | 2345 nM | 1250 nM
CC(N)Cc1ccc(Br)cc1 (stereo unspecified) | 1480 nM |  |  |  | 
